Assay [1] has as its system CB2R. As to conditions: CB2R-mediated gastrointestinal assays; cited from earlier work.
The subject of assay [2] is CB2. The note with it: Fig. 2 and introduction; cited from earlier work.
Assay [3] relates to P-ERK 1/2 expression in HL-60 cells selectively expressing CB2R. The note with it: cited from earlier work.
Assay [4] has as its target CB1R (Mus musculus, UniProt P47746). Description: Radioligand binding, CB1R, [3H]-CP-55,940 competition in mouse brain.
The target in assay [5] is CB2R (Mus musculus, UniProt P47936). Briefly: Radioligand binding, CB2R, [3H]-CP-55,940 competition in mouse spleen homogenate.
In assay [6] the test system is P-ERK 1/2 expression in HL-60 cells selectively expressing CB2R. Briefly: P-ERK 1/2 expression. The class given is cell-based, human. In a few lines: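 HL-60 cells grown at 37 °C, 5% CO2, in RPMI 1640 with 10% heat-inactivated FBS, 25 mM HEPES, 2.5 mM pyruvate and gentamicin, and used at 80% confluency. Compounds were given in medium with 1% DMSO for 15 min, with or without 75 nM AM630 added 5 min before. Lysates (HEPES pH 7.9, 4 °C) were western-blotted for P-ERK1/2. Values are % of vehicle, five separate experiments, ±SEM.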

Where only a bound is given, the exact number is not on record here.

Here are results for twelve molecules from PMC3406267 (The Open Medicinal Chemistry Journal, 2012).

CB2R (Mus musculus, UniProt P47936), sequence (P47936 whole entry): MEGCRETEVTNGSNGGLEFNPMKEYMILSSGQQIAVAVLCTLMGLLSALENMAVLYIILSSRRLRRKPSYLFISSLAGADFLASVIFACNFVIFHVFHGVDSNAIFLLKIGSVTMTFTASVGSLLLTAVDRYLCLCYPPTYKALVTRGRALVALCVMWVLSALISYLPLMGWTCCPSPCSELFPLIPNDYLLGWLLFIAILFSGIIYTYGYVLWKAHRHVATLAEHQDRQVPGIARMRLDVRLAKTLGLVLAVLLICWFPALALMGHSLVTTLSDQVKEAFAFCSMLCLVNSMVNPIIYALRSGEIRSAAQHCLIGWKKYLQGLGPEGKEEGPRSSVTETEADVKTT
CB1R, sequence (P47746 whole entry): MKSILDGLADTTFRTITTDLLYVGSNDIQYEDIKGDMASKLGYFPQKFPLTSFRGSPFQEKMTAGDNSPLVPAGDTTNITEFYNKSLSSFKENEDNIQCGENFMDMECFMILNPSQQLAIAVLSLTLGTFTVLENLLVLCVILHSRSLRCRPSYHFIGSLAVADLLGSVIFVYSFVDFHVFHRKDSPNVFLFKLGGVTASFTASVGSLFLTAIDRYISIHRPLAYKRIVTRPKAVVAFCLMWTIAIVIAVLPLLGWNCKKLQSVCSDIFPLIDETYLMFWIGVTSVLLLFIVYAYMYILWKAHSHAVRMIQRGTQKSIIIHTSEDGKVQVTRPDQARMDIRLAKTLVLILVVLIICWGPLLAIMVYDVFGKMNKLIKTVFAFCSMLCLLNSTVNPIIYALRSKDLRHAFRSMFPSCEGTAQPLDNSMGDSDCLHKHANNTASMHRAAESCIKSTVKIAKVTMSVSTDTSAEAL

Turning to “5-(4-chloro-3-methylphenyl)-1-(4-methylbenzyl)-N-fenchyl-1H-pyrazole-3-carboxamide [Compound 1]”, the “in vivo CB2R antagonist activity” value in assay [1] is recorded as “remarkable in vivo CB2R antagonist activity”. Besides, the “selectivity ratio KiCB1/KiCB2 of SR144528” value in assay [2] is above 600.
Regarding `Cc1ccc2c(c1)Cc1c(C(=O)NN3CCCCC3)nn(-c3ccc(Cl)cc3Cl)c1-2` [Compound 2, 1-(2,4-dichlorophenyl)-6-methyl-N-(piperidin-1-yl)-1,4-dihydroindeno[1,2-c]pyrazole-3-carboxamide], the “CB2 intrinsic activity in vitro” value in assay [3] is on record as “CB2 agonist activity in vitro”.
Regarding `Cc1cc2c(cc1Cl)-c1c(c(C(=O)NC3CC4CCC3(C)C4(C)C)nn1-c1ccc(Cl)cc1Cl)C2` (stereo not drawn) [Compound 6, N-Bornyl-7-chloro-1-(2,4-dichlorophenyl)-6-methyl-1,4-dihydroindeno[1,2-c]pyrazole-3-carboxamide], the inhibition constant (Ki) in assay [4] is 2.67 ± 0.167 µM; in assay [5], 0.474 ± 0.025 µM.
In the same order, the values of `Cc1cc2c(cc1Cl)-c1c(c(C(=O)NC3CC(C)CCC3C(C)C)nn1-c1ccc(Cl)cc1Cl)C2` (stereo not drawn) [Compound 9, N-Menthyl-7-chloro-1-(2,4-Dichlorophenyl)-6-methyl-1,4-dihydroindeno[1,2-c]pyrazole-3-carboxamide] are 1.25 ± 0.359 µM and 3.1 ± 0.283 µM.
Taken in the same sequence, the figures for `Cc1cc2c(cc1Cl)-c1c(c(C(=O)NC34CC5CC(CC(C5)C3)C4)nn1-c1ccc(Cl)cc1Cl)C2` [Compound 10, N-Adamant-1-yl-7-chloro-1-(2,4-dichlorophenyl)-6-methyl-1,4-dihydroindeno[1,2-c]pyrazole-3-carboxamide] were 1.3 ± 0.347 µM and 0.425 ± 0.095 µM.
Taken in the same sequence, the figures for `Cc1cc2c(cc1Cl)-c1c(c(C(=O)NC3C4CC5CC(C4)CC3C5)nn1-c1ccc(Cl)cc1Cl)C2` (stereo not drawn) [Compound 11, N-Adamant-2-yl-7-chloro-1-(2,4-dichlorophenyl)-6-methyl-1,4-dihydroindeno[1,2-c]pyrazole-3-carboxamide] were 4.62 ± 0.857 µM and 0.275 ± 0.025 µM.
With `Cc1cc2c(cc1Cl)-c1c(c(C(=O)N[C@H]3CC[C@H](C)CC3)nn1-c1ccc(Cl)cc1Cl)C2` [Compound 14, Trans-N-(4-Methylcyclohexyl)-7-chloro-1-(2,4-dichlorophenyl)-6-meth-yl-1,4-dihydroindeno[1,2-c]pyrazole-3-carboxamide], the results for the Ki in assay [4] and in assay [5] were above 5 µM and 0.325 ± 0.053 µM, respectively.
Taken in the same sequence, the figures for `Cc1cc2c(cc1Cl)-c1c(c(C(=O)NC3CCCCCC3)nn1-c1ccc(Cl)cc1Cl)C2` [Compound 16, N-Cycloheptyl-7-chloro-1-(2,4-dichlorophenyl)-6-methyl-1,4-dihydroindeno[1,2-c]pyrazole-3-carboxamide] were 3.75 ± 1.25 µM and 1.53 ± 1.24 µM.
In the same order, the values of `Cc1cc2c(cc1Cl)-c1c(c(C(=O)Nc3cccc4ccccc34)nn1-c1ccc(Cl)cc1Cl)C2` [Compound 18, N-(Naphthalen-1-yl)-7-chloro-1-(2,4-dichlorophenyl)-6-methyl-1,4-dihydroindeno[1,2-c]pyrazole-3-carboxamide] are above 5 µM and 1.13 ± 0.125 µM.
Take `Cc1cc2c(cc1Cl)-c1c(c(C(=O)NC(C)c3cccc4ccccc34)nn1-c1ccc(Cl)cc1Cl)C2` (stereo not drawn) [Compound 19, N-(1-(1-Naphthyl)ethyl)-7-chloro-1-(2,4-dichlorophenyl)-6-methyl-1,4-dihydroindeno[1,2-c]pyrazole-3-carboxamide]: the Ki in assay [4] is above 5 µM; in assay [5], 2.4 ± 0.4 µM.
On to `Cc1cc2c(cc1Cl)Cc1c(C(=O)NC34CC5CC(CC(C5)C3)C4)nn(-c3ccc(Cl)cc3Cl)c1-2` [Compound 24, N-Adamant-1-yl-6-chloro-1-(2,4-dichlorophenyl)-7-methyl-1,4-dihydroindeno[1,2-c]pyrazole-3-carboxamide], for which the results for the Ki in assay [4] and in assay [5] were 4.75 ± 0.02 µM and 1.35 ± 0.813 µM, respectively.
For `Cc1c(C(=O)c2cccc3ccccc23)c2cccc3c2n1[C@H](CN1CCOCC1)CO3` [WIN 55,212-2], the “P-ERK 1/2 expression, percentage of increment versus vehicle” value in assay [6] (75 nM (dose of maximum effect), 15 min exposure) was “+83.2 ± 18.9%”. Besides, the “Effect on P-ERK 1/2 expression after 5 min pre-treatment with CB2 antagonist AM630” value in assay [6] (AM630 75 nM, agonist at dose of maximum effect, 15 min) is recorded as “counteracted”. In addition, the “P-ERK 1/2 expression in treated HL-60 cells versus vehicle” value in assay [6] (western blot, 15 min exposure) is listed as “significant increase”.
